In ChEMBL document CHEMBL1134608, “Nucleosides and nucleotides. 200. Reinvestigation of 5'-N-ethylcarboxamidoadenosine derivatives: structure-activity relationships for P(3) purinoceptor-like proteins” (J Med Chem, 2001) one finds Ratio, Ki and Activity data, which are given here for four compounds.

The species named for test [1] is Rattus norvegicus. The test can be described thus: Ratio of affinity for A3 and P3LP receptors.
Test [2] is filed under the species Rattus norvegicus. Description: Ratio of affinity for A2A and P3LP receptors.
For test [3], the target named is T1, Adenosine receptor A1 (Rattus norvegicus, UniProt P25099).
T1 sequence (P25099 whole entry): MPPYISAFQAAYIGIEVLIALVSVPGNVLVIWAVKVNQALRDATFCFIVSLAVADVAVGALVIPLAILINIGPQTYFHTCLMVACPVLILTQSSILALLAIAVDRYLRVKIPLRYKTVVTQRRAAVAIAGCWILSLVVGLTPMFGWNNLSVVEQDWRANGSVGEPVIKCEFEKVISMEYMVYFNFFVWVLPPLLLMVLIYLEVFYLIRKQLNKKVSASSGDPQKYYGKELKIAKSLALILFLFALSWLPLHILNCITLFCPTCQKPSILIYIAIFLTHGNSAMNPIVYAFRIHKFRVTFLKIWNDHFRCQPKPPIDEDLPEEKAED
The test can be described thus: Binding activity against Adenosine A1 receptor from rat brain membranes using [3H]8-cyclopentyl-1,3-dipropylxanthine (DPCPX).

Test [4] concerns the target T2, Adenosine receptor A2b (Rattus norvegicus) (UniProt P29276).
T2 sequence (whole entry): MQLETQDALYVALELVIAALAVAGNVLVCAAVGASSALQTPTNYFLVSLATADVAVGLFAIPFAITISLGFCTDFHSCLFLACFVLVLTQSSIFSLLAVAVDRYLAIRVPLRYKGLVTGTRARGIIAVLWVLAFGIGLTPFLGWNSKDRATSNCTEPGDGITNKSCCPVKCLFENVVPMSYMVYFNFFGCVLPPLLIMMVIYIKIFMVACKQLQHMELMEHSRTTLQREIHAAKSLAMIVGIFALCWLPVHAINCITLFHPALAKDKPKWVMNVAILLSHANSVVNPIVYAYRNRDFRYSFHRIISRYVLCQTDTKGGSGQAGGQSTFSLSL
Description: Agonist activity as cAMP production in CHO cells expressing rat Adenosine A2B receptor at 100 uM. The format is functional, cell-based. The gist of the method: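 Rat A2B receptor cDNA transfected into CHO cells; agonism read as cAMP production with test compound at 100 µM, given as percentage of NECA-induced activity.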
(cAMP levels reflect the balance of adenylyl cyclase and phosphodiesterase activity.)

For test [5], the target named is T3, Adenosine receptor A3 (Rattus norvegicus, UniProt P28647).
T3 sequence (P28647 whole entry): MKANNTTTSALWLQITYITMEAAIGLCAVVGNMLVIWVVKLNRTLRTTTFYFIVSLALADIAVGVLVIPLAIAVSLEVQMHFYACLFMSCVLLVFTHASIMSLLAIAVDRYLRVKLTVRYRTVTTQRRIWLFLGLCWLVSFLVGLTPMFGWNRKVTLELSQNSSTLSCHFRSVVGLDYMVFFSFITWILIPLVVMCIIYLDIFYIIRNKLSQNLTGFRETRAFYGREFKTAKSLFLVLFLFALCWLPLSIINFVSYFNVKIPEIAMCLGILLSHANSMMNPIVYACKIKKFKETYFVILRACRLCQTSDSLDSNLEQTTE
The test can be described thus: Binding affinity for adenosine A3 receptor in CHO cell membranes using [125I]IB-MECA.

In test [6] the target is Adenosine receptor A2a (Rattus norvegicus, UniProt P30543). Description: Binding affinity for Adenosine A2A receptor in rat brain membranes using [3H]CGS-21680. The format is cell membranes.
The species named for test [7] is Rattus norvegicus. Description: Ratio of affinity for A1 AND P3LP receptor.

Structures are written as SMILES.

Sequence of Adenosine receptor A2a (P30543 whole entry): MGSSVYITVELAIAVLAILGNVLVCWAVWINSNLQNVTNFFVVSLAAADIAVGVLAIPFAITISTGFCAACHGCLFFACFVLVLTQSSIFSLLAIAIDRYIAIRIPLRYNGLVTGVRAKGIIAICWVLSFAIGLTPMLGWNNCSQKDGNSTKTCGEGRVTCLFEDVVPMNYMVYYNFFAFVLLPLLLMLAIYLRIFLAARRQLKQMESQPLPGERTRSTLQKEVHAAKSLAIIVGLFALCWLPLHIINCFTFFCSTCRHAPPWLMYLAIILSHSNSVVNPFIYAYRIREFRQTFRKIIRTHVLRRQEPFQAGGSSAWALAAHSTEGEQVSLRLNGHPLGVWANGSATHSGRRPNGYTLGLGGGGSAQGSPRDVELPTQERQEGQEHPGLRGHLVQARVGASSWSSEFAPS

With `CCCCCNC(=O)[C@H]1O[C@@H](n2cnc3c(N)ncnc32)[C@H](O)[C@@H]1O`, the values for the Ratio in test [1], in test [2] and in test [7] were 456, 49.6 and 80.2, respectively. Moreover, the Ki in test [3] turned out to be 979 nM; in test [5], 5560 nM; in test [6], 605 nM. Also, in test [4], the Activity was 3.4%.

For `Nc1ncnc2c1ncn2[C@@H]1O[C@H](C(=O)NC2CCCCC2)[C@@H](O)[C@H]1O`, the Ratio turned out to be 830 in test [1], 137 in test [2] and 275 in test [7]. Also, the Ki in test [3] worked out at 5020 nM; in test [5], 15100 nM; in test [6], 2500 nM. The same compound gave an Activity in test [4] of 1.9%.

Turning to `C#CC(O)[C@H]1O[C@@H](n2cnc3c(N)ncnc32)[C@H](O)[C@@H]1O` (some centres not stated), the Ratio in test [1] came to 15500; in test [2], 105; in test [7], 44.9. Besides, the results for the Ki in test [3], in test [5] and in test [6] were 897 nM, 310000 nM and 2110 nM, respectively. The compound also showed an Activity in test [4] of 10%.

In the case of `CCNC(=O)[C@H]1O[C@@H](n2cnc3c(N)ncnc32)[C@H](O)[C@@H]1O`, the Activity in test [4] was 100.

A word on the Ki: it is a measure of affinity in units of concentration, obtained from inhibition or displacement.
